A short description of series [1]: Drug metabolism in Sprague-Dawley rat liver microsomes assessed as CYP450-mediated 2-[[2-(aminomethyl)-3-(3,5-dibromophenyl)-2-[(3,5-dibromophenyl)methyl]propanoyl]amino]acetic acid formation incubated up to 3 hrs in presence of NADPH regenerating system by RP-HPLC-MS analysis. It is filed as ADME. An outline of the steps: (§1)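 Substrate at 1 µL of 100 µM aqueous stock in 100 mM potassium phosphate, pH 7.4, with NADPH regenerating system. Pooled male Sprague–Dawley rat liver microsomes (20 mg/mL stock) added, then incubated at 37 °C. Sampled at 0–180 min and quenched with cold methanol containing propranolol internal standard. Analysed by RP-HPLC–HRMS in positive ESI mode. Metabolites confirmed by HCD MS2. Triplicate incubations.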

Series [2] relates to Acinetobacter baumannii. Nature of the series: Antibacterial activity against multidrug-resistant Acinetobacter baumannii K12-21 producing oxcillinase-58 cultured in MHB medium assessed as reduction in bacterial growth incubated for 24 hrs by microdilution susceptibility test. It counts as functional. As to conditions: K12-21, 24 h. An outline of the steps:
(§2)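 Broth microdilution per CLSI M07-A9 (modified). Working solutions made from concentrated DMSO stocks kept at r.t., diluted in double-distilled water, final DMSO <1%. Inoculum 1–1.2 x 10⁶ cells/mL in Mueller-Hinton broth, mixed 1:1 with compound. 37 °C, 24 h, four parallels. Read as OD₆₀₀. Where precipitation left residual OD, the point of major OD decrease was taken as the inhibitory concentration.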
(In general: Broth dilution looks for growth in wells or tubes with falling amounts of substance.)

A short description of series [3]: Drug metabolism in Sprague-Dawley rat liver microsomes assessed as CYP450-mediated 4-[2-(aminomethyl)-3-(3,5-dibromophenyl)-2-(4,5-dihydrooxazol-3-ium-2-yl)propyl]-2,6-dibromo-phenol formation incubated up to 3 hrs in presence of NADPH regenerating system by RP-HPLC-MS analysis. It counts as ADME. In outline:
as §1
On the technique in general: Liver microsomes are vesicles of endoplasmic reticulum, rich in cytochrome P450 enzymes.

Series [4] concerns Staphylococcus aureus. Nature of the series: Antibacterial activity against Staphylococcus aureus ATCC 9144 cultured in MHB medium assessed as no bacterial growth incubated at 37 degC for 24 hrs by microdilution susceptibility test. It counts as functional. As to conditions: ATCC 9144, 24 h. In outline:
(§3)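 Broth microdilution per CLSI M07-A9 with modifications. Inoculum about 2.5–3 x 10⁴ cells/mL in Mueller-Hinton broth, mixed 1:1 with test derivative. DMSO stocks diluted in double-distilled water, final DMSO <1%. Incubation 24 h at 37 °C (20 °C for C. glutamicum). Growth and sterility controls included; oxytetracycline reference.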

Series [5] relates to Enterococcus faecium. Nature of the series: Antibacterial activity against multidrug-resistant Enterococcus faecium TUH50-22 cultured in BHIB medium assessed as reduction in bacterial growth incubated for 24 hrs by microdilution susceptibility test. It counts as functional. As to conditions: TUH50-22, 24 h. In outline: (§4)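 Enterococci grown in Brain Heart Infusion broth, otherwise broth microdilution per CLSI M07-A9 (modified). Concentrated DMSO stocks kept at r.t. and diluted in double-distilled water, final DMSO <1%. Inoculum 1–1.2 x 10⁶ cells/mL mixed 1:1 with compound. 37 °C, 24 h, four parallels. OD₆₀₀ read-out, lowest concentration with no growth.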

Series [6] can be described thus: Drug metabolism in Sprague-Dawley rat liver microsomes assessed as CYP450-mediated N-(2-aminoethyl)-2-(aminomethyl)-2-[(3,5-dibromo-4-hydroxy-phenyl)methyl]-3-(3,5-dibromophenyl)propanamide formation incubated up to 3 hrs in presence of NADPH regenerating system by RP-HPLC-MS analysis. It counts as ADME. An outline of the steps:
as §1

In another series the test system is HepG2. Nature of the series: Cytotoxicity against human HepG2 cells assessed as reduction in cell viability incubated for 4 hrs by CellTiter 96 Aqueous One Solution Reagent based assay. As to conditions: HepG2, 4 h. In outline:
(§5)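 HepG2 and MRC-5 cells seeded at 35 000 and 15 000 cells/well respectively, then held overnight at 37 °C, 5% CO₂. Compounds in serum-free MEM Earle's applied for 4 h. MTS reagent (CellTiter 96 AQueous One) added for a further 1 h, absorbance read at 485 nm. Survival expressed relative to medium (negative) and Triton X-100 (positive) controls.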

Series [7] concerns Acinetobacter baumannii. Nature of the series: Antibacterial activity against multidrug-resistant Acinetobacter baumannii K63-58 producing oxcillinase-23 cultured in MHB medium assessed as reduction in bacterial growth incubated for 24 hrs by microdilution susceptibility test. It counts as functional. As to conditions: K63-58, 24 h. An outline of the steps:
as §2

The subject of series [8] is Staphylococcus aureus. The series can be described thus: Antibacterial activity against multidrug-resistant Staphylococcus aureus NCTC 10442 cultured in MHB medium assessed as reduction in bacterial growth incubated for 24 hrs by microdilution susceptibility test. As to conditions: NCTC 10442, 24 h. It is filed as functional. In outline: as §2
The subject of another series is MRC5. Nature of the series: Cytotoxicity against human MRC5 cells assessed as reduction in cell viability incubated for 4 hrs by CellTiter 96 Aqueous One Solution Reagent based assay. As to conditions: MRC5, 4 h. In outline:
as §5

Series [9] concerns Enterococcus faecium. The series can be described thus: Antibacterial activity against multidrug-resistant Enterococcus faecium K36-18 cultured in BHIB medium assessed as reduction in bacterial growth incubated for 24 hrs by microdilution susceptibility test. It counts as functional. As to conditions: K36-18, 24 h. An outline of the steps:
as §4

Series [10] deals with Pseudomonas aeruginosa. Nature of the series: Antibacterial activity against multidrug-resistant Pseudomonas aeruginosa K34-73 producing Verona integron encoded metallo beta-lactamse-4 cultured in MHB medium assessed as reduction in bacterial growth incubated for 24 hrs by microdilution susceptibility test. As to conditions: K34-73, 24 h. It counts as functional. An outline of the steps:
as §2

The subject of the next series is Klebsiella pneumoniae. The series can be described thus: Antibacterial activity against multidrug-resistant Klebsiella pneumoniae 50625602 producing oxcillinase-245 cultured in MHB medium assessed as reduction in bacterial growth incubated for 24 hrs by microdilution susceptibility test. It counts as functional. As to conditions: Klebsiella pneumoniae, 50625602, 24 h. An outline of the steps: as §2

The test system of series [11] is Staphylococcus aureus. Nature of the series: Antibacterial activity against multidrug-resistant Staphylococcus aureus 85/2082 cultured in MHB medium assessed as reduction in bacterial growth incubated for 24 hrs by microdilution susceptibility test. It counts as functional. As to conditions: 85/2082, 24 h. In outline:
as §2

The test system of series [12] is Enterococcus faecium. The series can be described thus: Antibacterial activity against multidrug-resistant Enterococcus faecium 50673722 cultured in BHIB medium assessed as reduction in bacterial growth incubated for 24 hrs by microdilution susceptibility test. It counts as functional. As to conditions: Enterococcus faecium, 50673722, 24 h. In outline: as §4
For series [13], the system named is Escherichia coli. Nature of the series: Antibacterial activity against Escherichia coli ATCC 25922 cultured in MHB medium assessed as no bacterial growth incubated at 37 degC for 24 hrs by microdilution susceptibility test. It counts as functional. As to conditions: ATCC 25922, 24 h. In outline:
as §3

The test system of series [14] is Escherichia coli. Nature of the series: Antibacterial activity against multidrug-resistant Escherichia coli 50676002 producing New Delhi metallo-beta-lactamase-1 cultured in MHB medium assessed as reduction in bacterial growth incubated for 24 hrs by microdilution susceptibility test. It is filed as functional. As to conditions: Escherichia coli, 50676002, 24 h. An outline of the steps:
as §2

The subject of series [15] is Staphylococcus aureus. Nature of the series: Antibacterial activity against multidrug-resistant Staphylococcus aureus N315 cultured in MHB medium assessed as reduction in bacterial growth incubated for 24 hrs by microdilution susceptibility test. It counts as functional. As to conditions: N315, 24 h. In outline: as §2
The subject of series [16] is Pseudomonas aeruginosa. Nature of the series: Antibacterial activity against multidrug-resistant Pseudomonas aeruginosa K34-7 producing Verona integron encoded metallo beta-lactamse-2 cultured in MHB medium assessed as reduction in bacterial growth incubated for 24 hrs by microdilution susceptibility test. It counts as functional. As to conditions: K34-7, 24 h. In outline: as §2

Series [17] in a line: Aqueous solubility of the compound in DMSO. It is filed as physicochemical.
Series [18] in a line: Drug metabolism in Sprague-Dawley rat liver microsomes assessed as CYP450-mediated 2-[[2-(aminomethyl)-3-[3,5-bis(trifluoromethyl)phenyl]-2-[[3,5-bis(trifluoromethyl)phenyl]methyl]propanoyl]amino]acetic acid formation incubated up to 3 hrs in presence of NADPH regenerating system by RP-HPLC-MS analysis. It counts as ADME. In outline: as §1

In brackets after ≈: the same amount, converted by molar mass. Some results are limits rather than exact numbers.

With `NCCNC(=O)C(CN)(Cc1cc(Br)cc(Br)c1)Cc1cc(Br)cc(Br)c1`, the Drug metabolism entry in series [1], in series [3] and in [6] was “Metabolite_Notdetected” each time. The MIC (as a rule, the lowest concentration that inhibits growth of the organism) in the series on Acinetobacter baumannii [2] is 32 µg/mL (≈ 51 µM); in the series with Staphylococcus aureus [4], 2 µg/mL (≈ 3.19 µM); in the series with Enterococcus faecium [5], 8 µg/mL (≈ 12.8 µM); in the series with Acinetobacter baumannii [7], 32 µg/mL (≈ 51 µM); in the series with Staphylococcus aureus [8], 8 µg/mL (≈ 12.8 µM); with Enterococcus faecium [9] it was 8 µg/mL (≈ 12.8 µM). In addition, the MIC was 32 µg/mL (≈ 51 µM) in the series on Pseudomonas aeruginosa [10]; 8 µg/mL (≈ 12.8 µM) with Klebsiella pneumoniae; 8 µg/mL (≈ 12.8 µM) with Staphylococcus aureus [11]; 8 µg/mL (≈ 12.8 µM) with Enterococcus faecium [12]; 4 µg/mL (≈ 6.38 µM) in the series on Escherichia coli [13]; 16 µg/mL (≈ 25.5 µM) with Escherichia coli [14]. Besides, the MIC in the series with Staphylococcus aureus [15] was 8 µg/mL (≈ 12.8 µM); in the series with Pseudomonas aeruginosa [16], > 32 µg/mL. The EC50 (as a rule, the concentration needed to bring the measured effect to its halfway point) came to 13 µg/mL (≈ 20.7 µM) in the series on HepG2 and 17 µg/mL (≈ 27.1 µM) with MRC5. Further, the solubility entry in series [17] is listed as “Soluble”.
Take `NCCNC(=O)C(CN)(Cc1cc(C(F)(F)F)cc(C(F)(F)F)c1)Cc1cc(C(F)(F)F)cc(C(F)(F)F)c1`: the MIC with Acinetobacter baumannii [2] was 8 µg/mL (≈ 13.7 µM); in the series on Staphylococcus aureus [4], 4 µg/mL (≈ 6.86 µM); in the series on Enterococcus faecium [5] it was 8 µg/mL (≈ 13.7 µM); in the series with Acinetobacter baumannii [7] it was 8 µg/mL (≈ 13.7 µM); with Staphylococcus aureus [8], 16 µg/mL (≈ 27.4 µM); with Enterococcus faecium [9], 8 µg/mL (≈ 13.7 µM). Besides, the MIC with Pseudomonas aeruginosa [10] amounted to 32 µg/mL (≈ 54.8 µM); with Klebsiella pneumoniae it was 16 µg/mL (≈ 27.4 µM); in the series on Staphylococcus aureus [11], 16 µg/mL (≈ 27.4 µM); in the series on Enterococcus faecium [12], 8 µg/mL (≈ 13.7 µM); in the series with Escherichia coli [13], 4 µg/mL (≈ 6.86 µM); in the series on Escherichia coli [14] it was 16 µg/mL (≈ 27.4 µM). Also, the values for the MIC in the series with Staphylococcus aureus [15] and with Pseudomonas aeruginosa [16] were 16 µg/mL (≈ 27.4 µM) and > 32 µg/mL, respectively. The EC50 in the series with HepG2 and in the series with MRC5 was 11 µg/mL (≈ 18.9 µM) in each case. Moreover, the Drug metabolism entry in series [18] was “Metabolite_Notdetected”. In addition, the solubility entry in [17] is on record as “Soluble”.
Consider `N#CC(Cc1cc(C(F)(F)F)cc(C(F)(F)F)c1)(Cc1cc(C(F)(F)F)cc(C(F)(F)F)c1)C(=O)NCCN`, for which the MIC in the series with Acinetobacter baumannii [2] is > 32 µg/mL; in the series with Staphylococcus aureus [4], 16 µg/mL (≈ 27.6 µM); in the series with Enterococcus faecium [5], 8 µg/mL (≈ 13.8 µM); in the series on Acinetobacter baumannii [7], > 32 µg/mL; with Staphylococcus aureus [8], 32 µg/mL (≈ 55.2 µM); in the series on Enterococcus faecium [9] it was 8 µg/mL (≈ 13.8 µM). In addition, the MIC is > 32 µg/mL in the series with Pseudomonas aeruginosa [10]; > 32 µg/mL in the series on Klebsiella pneumoniae; 32 µg/mL (≈ 55.2 µM) with Staphylococcus aureus [11]; 16 µg/mL (≈ 27.6 µM) in the series with Enterococcus faecium [12]; 32 µg/mL (≈ 55.2 µM) with Escherichia coli [13]; > 32 µg/mL with Escherichia coli [14]. For the same compound, the MIC in the series with Staphylococcus aureus [15] and in the series with Pseudomonas aeruginosa [16] was > 32 µg/mL each time. For the same compound, the EC50 in the series on HepG2 is 20 µg/mL (≈ 34.5 µM); in the series with MRC5, 12 µg/mL (≈ 20.7 µM). Moreover, in series [17], the solubility entry is given as “Soluble”.
